TRPC4 block: inhibitors of mouse TRPC4 channel; HEK293 TRPC4beta/mu-opioid, DAMGO-evoked Fluo4 calcium flux; stronger effect = lower value; AID 2247; B-score at 10 µM; Q9QUQ5; 300,000 compounds, 0.39% hits;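 active means B-score over 3 SD under the library average, no early fluorescence shift, positive overall ratio signal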
Target sequence (Q9QUQ5 whole entry, looked up): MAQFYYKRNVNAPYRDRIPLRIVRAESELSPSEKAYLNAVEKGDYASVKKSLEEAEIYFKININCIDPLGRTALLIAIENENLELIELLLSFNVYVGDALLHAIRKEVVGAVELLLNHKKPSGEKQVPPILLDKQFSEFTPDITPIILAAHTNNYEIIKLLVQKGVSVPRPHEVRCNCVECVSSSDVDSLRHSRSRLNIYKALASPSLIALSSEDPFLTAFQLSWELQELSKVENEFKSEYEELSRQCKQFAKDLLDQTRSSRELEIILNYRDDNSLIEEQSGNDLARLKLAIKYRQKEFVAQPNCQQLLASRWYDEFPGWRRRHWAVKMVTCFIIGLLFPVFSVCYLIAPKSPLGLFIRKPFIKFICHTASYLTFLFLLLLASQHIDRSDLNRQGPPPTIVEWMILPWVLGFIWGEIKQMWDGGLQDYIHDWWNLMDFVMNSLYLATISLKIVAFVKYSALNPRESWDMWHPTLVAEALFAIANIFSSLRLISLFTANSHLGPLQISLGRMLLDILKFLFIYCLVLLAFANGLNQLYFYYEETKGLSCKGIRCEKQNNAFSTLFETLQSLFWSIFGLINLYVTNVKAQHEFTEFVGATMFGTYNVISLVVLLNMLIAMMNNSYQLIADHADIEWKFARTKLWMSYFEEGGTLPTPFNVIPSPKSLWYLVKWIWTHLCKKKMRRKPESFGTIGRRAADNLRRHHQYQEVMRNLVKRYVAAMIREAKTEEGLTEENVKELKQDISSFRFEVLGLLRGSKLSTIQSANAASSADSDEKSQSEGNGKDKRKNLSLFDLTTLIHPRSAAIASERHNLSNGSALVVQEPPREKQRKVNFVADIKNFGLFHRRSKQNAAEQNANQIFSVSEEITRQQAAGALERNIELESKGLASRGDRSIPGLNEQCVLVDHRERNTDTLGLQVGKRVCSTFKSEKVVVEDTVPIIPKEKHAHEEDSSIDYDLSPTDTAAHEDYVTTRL
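Test system – stable TRPC4beta/mu-opioid receptor HEK293 cells · Probe or stimulus – DAMGO, a submaximal dose followed by a maximal one · Dosing – one concentration per compound · Signal – Fluo4 calcium fluorescence by kinetic imaging, 5 s 1 Hz baseline · Evaluation – per-well B score of integrated baseline-normalized Fluo4 ratio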
TRPC6 activator: mouse TRPC6 channel activation | HEK293-TRPC6 membrane potential dye fluorescence; stronger effect = higher value | B-score at 10 µM | 310,000 compounds, 0.13% hits;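 active means B-score of the integrated fluorescence ratio above library mean plus 3 SD, and starting fluorescence ratio within library mean plus 5 SD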;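 further: higher score means more depolarization so channel activation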
TRPC4 potent: allosterically enhances the mouse TRPC4 cation channel | Q9QUQ5 | HEK293 TRPC4beta/mu-opioid, DAMGO EC20, Fluo-4 Ca2+ flux; stronger effect = higher value | B-score at 10 µM | 310,000 compounds, 0.42% hits | AID 2227;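 active means B-score of calcium response area above 5 SD of library B-scores, with initial fluorescence ratio within 5 SD of library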
TRPC4 act: opens the mouse TRPC4 cation channel | Q9QUQ5 | HEK293 TRPC4beta/mu-opioid, Fluo4 calcium fluorescence; stronger effect = higher value | B-score at 10 µM | 310,000 compounds, 0.49% hits;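 active means B-score above 5 SD of library B-scores, and initial fluorescence ratio not above library mean plus 5 SD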;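 further: positive B-score marks a calcium rise read as TRPC4 activation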
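Technique: kinetic Fluo4 calcium fluorescence; Test system: TRPC4beta and mu-opioid receptor HEK293 stable cells; Measure: B-scored integrated calcium fluorescence ratio; Benchmarks: low control buffer alone, high control maximal DAMGO; Schedule: 45 min room-temperature Fluo4 loading, 110 s read.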
TRPC6 inhibitor: inhibitors of mouse TRPC6 channel; B-score at 10 µM; Q61143; 310,000 compounds, 1.1% hits; HEK293-TRPC6, membrane potential dye, ACh-evoked depolarization; stronger effect = lower value;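 active means B-score under library mean minus 3 SD, initial fluorescence not abnormally high, positive integrated signal ratio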;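 further: B-score derived from integrated fluorescence ratio over the kinetic read; more negative B-score means stronger inhibition of depolarization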
TRPC4 spec 2: mouse TRPC4 off-target activity of TRPC6 inhibitors, second screen | shares compounds with TRPC6 inhibitor | HEK293 TRPC4/MOR, membrane potential dye fluorescence; channel activated by saturating DAMGO dose | inhibition, % at 10 µM | 920 compounds, 42% hits | AID 2776;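 active means compounds whose fluorescence signal differed from control wells by over 3 SD, either direction, in both duplicate plates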
TRPC4 spec: mouse TRPC4 off-target activity of TRPC6 inhibitors; shares compounds with TRPC6 inhibitor; HEK293 TRPC4/mu-opioid, membrane potential fluorescence; activity change, negative = inhibition, % at 10 µM; 920 compounds, 61% hits; AID 2777;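 active means rise or fall in signal beyond 3 SD of buffer-only wells in both replicate plates, either sign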;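 further: integrated kinetic ratio of fluorescence range over baseline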
HEK293 MPD ctr 2-1: second counter-screen for TRPC6 inhibitors: parental HEK293 cells; shares compounds with TRPC6 inhibitor; parental HEK293 membrane potential dye fluorescence; maximal acetylcholine challenge after compound addition; signal change vs control, % at 10 µM; 920 compounds, 31% hits;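 active means membrane potential signal moving either way by over 3 SD of the maximum-effect control, in both duplicate plates, meaning non-specific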
HEK293 MPD ctr-1: parental HEK293 nonspecific activity of TRPC6 inhibitors. 920 compounds, 60% hits. AID 2780. membrane potential signal change, % at 10 µM. shares compounds with TRPC6 inhibitor. parental HEK293 membrane potential dye fluorescence;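 active means membrane potential signal shifting up or down by more than 3 SD of buffer-only wells, on both duplicate plates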
HEK293 MPD ctr-2: counter-screen for TRPC6 modulators: effect in parental HEK293 cells; shares compounds with TRPC6 inhibitor; membrane potential dye fluorescence; membrane potential signal change, % at 10 µM; 2,400 compounds, 51% hits;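 active means membrane potential signal moves up or down beyond 5 SD from buffer-only wells, on both duplicate plates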
HEK293 MPD ctr 2-2: second check of TRPC6 modulator effects in parental HEK293 cells; shares compounds with TRPC6 inhibitor; membrane potential dye fluorescence; after compound, maximal acetylcholine stimulation; inhibition, % at 10 µM; 2,400 compounds, 14% hits;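 active means membrane potential signal drops by more than 5 SD from the mean control signal, in both duplicate plates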
TRPC4/MOR mod: selectivity of TRPC6 modulators against mouse TRPC4; 2,400 compounds, 69% hits; percent change from control (negative = decrease, positive = increase), % at 10 µM; HEK293 TRPC4/mu-opioid, membrane potential fluorescence; shares compounds with TRPC6 inhibitor;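 active means membrane potential signal moved up or down beyond 5 SD of buffer control wells, in both duplicate plates, actives on both sides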
TRPC4 ctr inh 2: second selectivity test of TRPC6 modulators against mouse TRPC4; inhibition, % at 10 µM; AID 488928; HEK293 TRPC4/mu-opioid, membrane potential dye fluorescence; stimulated with maximal-effect DAMGO; 2,400 compounds, 55% hits; shares compounds with TRPC6 inhibitor;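 active means drop in membrane potential signal beyond 5 SD of the control wells in both duplicate plates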;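 further: TRPC4 counter screen for TRPC6 hits run under conditions tuned for TRPC6 not TRPC4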
TRPC6 inh conf: confirmation of mouse TRPC6 inhibitors. shares compounds with TRPC6 inhibitor. HEK293-TRPC6, membrane potential dye, ACh-evoked depolarization. inhibition, % at 10 µM. 3,300 compounds, 43% hits. AID 488960;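 active means fluorescence ratio falls more than 5 SD below the full-stimulation control mean, in both duplicate runs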;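 further: integrated fluorescence ratio of peak minus minimum over baseline after agonist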
TRPC6 act conf: confirmation of mouse TRPC6 activators; shares compounds with TRPC6 inhibitor; HEK293-TRPC6 membrane potential dye fluorescence, FDSS; activation, % at 10 µM; 2,800 compounds, 11% hits;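 active means ratio signal rise beyond 5 SD above unstimulated control wells' mean, seen in both duplicate runs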
Hits are given with their value; i = inactive; nt = no result given. Sampled rows, rich in hits. Any-hit rate of the full collection: about 2.3%.

SMILES | TRPC4 block | TRPC6 activator | TRPC4 potent | TRPC4 act | TRPC6 inhibitor | HEK293 MPD ctr-2 | HEK293 MPD ctr 2-2 | TRPC4/MOR mod | TRPC4 ctr inh 2 | TRPC6 inh conf | TRPC6 act conf | others
CN1C(=O)/C(=C/c2ccc(N3CCCCCC3)o2)C(=O)NC1=S | i | 19 | i | i | i | 472% | i | 50% | i | i | 93%
CC(C)CNc1c2c(nc3ccccc13)CCC2 | i | i | i | i | i | nt | nt | nt | nt | nt | nt
Cc1[nH]c2ccccc2c1CCN | i | i | i | i | i | nt | nt | nt | nt | nt | nt
CCCCn1c(C)c(C(=O)OCC)c2c(CN3CCOCC3)c(O)ccc21 | i | i | i | i | -5.26 | -88.5% | i | -12.5% | 66.5% | 62.5% | i
CCCCCSc1cc(OC)c(CCN(C)C)cc1OC | i | i | i | i | -5.3 | i | i | i | 51.5% | 49.5% | i
CC(Cc1ccccc1Sc1ccccc1)N(C)C (stereo not given) | i | i | i | i | i | nt | nt | nt | nt | nt | nt
O=C(c1ccc(C(F)(F)F)cc1)C1CCCN(C2CCSCC2)C1 (stereo not given) | i | i | i | i | -7.75 | nt | nt | nt | nt | i | nt | TRPC4 spec 2=i;TRPC4 spec=14.6%;HEK293 MPD ctr 2-1=i;HEK293 MPD ctr-1=8.5%
c1ccc(CNc2c3c(nc4ccccc24)CCC3)cc1 | i | i | i | i | -5.8 | i | i | i | 52% | i | i
CC(C)N1CCN(Cc2cccc3c2OCO3)CC1CCO (stereo not given) | i | i | i | i | i | nt | nt | nt | nt | nt | nt
O=[N+]([O-])c1ccc(N2CCCNCC2)c2ncccc12 | i | i | i | 138 | -11.3 | -444.5% | 110.5% | -51.5% | 79.0% | 96.5% | i
C[n+]1c2ccccc2nc2ccc(NCCO)cc21 | i | i | i | i | -7.4 | -114% | 133% | -36% | 50% | 66% | i
CC[N+](C)(CC)CCCCOc1ccc2c(c1)C(=O)c1cc(OCCCC[N+](C)(CC)CC)ccc1-2 | i | i | i | i | i | nt | nt | nt | nt | nt | nt
Clc1ccc2c(c1)C(OC1CN3CCC1CC3)c1ccccc1CS2 (stereo not given) | i | i | i | i | i | nt | nt | nt | nt | nt | nt
CCOC(=O)c1c(C)n(Cc2ccc(F)cc2)c2ccc(O)cc12 | i | i | i | i | i | nt | nt | nt | nt | nt | nt
Cc1cc(OC(=O)N(C)C)nc(-c2ccc(C)c(Cl)c2)n1 | i | i | i | i | i | nt | nt | nt | nt | nt | nt
Cc1cccc(CNCCc2c[nH]c3ccccc23)c1 | i | i | i | i | i | nt | nt | nt | nt | nt | nt
COc1ccccc1Sc1ccccc1CC(C)N (stereo not given) | i | i | i | i | -5 | i | i | i | 66% | 44% | i
Cc1cccc(CCNCc2cc3cc(C)cc(C)c3[nH]c2=O)c1 | i | i | i | i | -5.92 | i | 65.0% | -18.0% | 93.5% | 82.0% | i
CNC(=O)O/N=C/c1nn(C(=O)C(C)(C)C)cc1Br | i | i | i | i | i | nt | nt | nt | nt | nt | nt
CCc1nc(N2CCNCC2)c(C#N)c2c1CSC(C)(C)C2 | i | i | i | i | i | nt | nt | nt | nt | nt | nt
CCOC(=O)c1c(C)n(CC(O)CN2CCOCC2)c2cc(Br)c(OC)cc12 (stereo not given) | i | i | i | i | i | nt | nt | nt | nt | nt | nt
CC(C)CC(=O)Nc1ccc(S(=O)(=O)N2CC3CC(C2)c2cccc(=O)n2C3)cc1 (stereo not given) | i | i | i | i | i | nt | nt | nt | nt | nt | nt
Cc1ccccc1CCNCc1ccc(Br)cc1 | i | i | i | i | i | nt | nt | nt | nt | nt | nt
OC(c1cccc(Cl)c1)(c1cccc(Cl)c1)C1CN2CCC1CC2 (stereo not given) | i | i | i | i | -8 | i | i | 10% | i | 70% | i
CCCCn1c(C)c(C(=O)OCC)c2c(CN3CCCC3)c(O)ccc21 | i | i | i | i | -5.44 | i | i | i | 58.5% | 47.5% | i

Source: PubChem
